Laboratory results published in ChEMBL document CHEMBL4350954, “Identification of Thienopyrimidine Scaffold as an Inhibitor of the ABC Transport Protein ABCC1 (MRP1) and Related Transporters Using a Combined Virtual Screening Approach” (J Med Chem, 2019).

Columns and labels:
[1] = biological target: T1, Multidrug resistance-associated protein 1 (Homo sapiens, UniProt P33527); assay: Reversal of ABCC1-mediated multidrug resistance in human H69AR cells assessed as resistance factor by measuring [GI50(resistant cell line without or with compound)/ GI50(sensitive cell line)] at 10 uM incubated for 72 hrs by MTT assay (reference value: 8.2); type: cell-based
T1 sequence (P33527 whole entry): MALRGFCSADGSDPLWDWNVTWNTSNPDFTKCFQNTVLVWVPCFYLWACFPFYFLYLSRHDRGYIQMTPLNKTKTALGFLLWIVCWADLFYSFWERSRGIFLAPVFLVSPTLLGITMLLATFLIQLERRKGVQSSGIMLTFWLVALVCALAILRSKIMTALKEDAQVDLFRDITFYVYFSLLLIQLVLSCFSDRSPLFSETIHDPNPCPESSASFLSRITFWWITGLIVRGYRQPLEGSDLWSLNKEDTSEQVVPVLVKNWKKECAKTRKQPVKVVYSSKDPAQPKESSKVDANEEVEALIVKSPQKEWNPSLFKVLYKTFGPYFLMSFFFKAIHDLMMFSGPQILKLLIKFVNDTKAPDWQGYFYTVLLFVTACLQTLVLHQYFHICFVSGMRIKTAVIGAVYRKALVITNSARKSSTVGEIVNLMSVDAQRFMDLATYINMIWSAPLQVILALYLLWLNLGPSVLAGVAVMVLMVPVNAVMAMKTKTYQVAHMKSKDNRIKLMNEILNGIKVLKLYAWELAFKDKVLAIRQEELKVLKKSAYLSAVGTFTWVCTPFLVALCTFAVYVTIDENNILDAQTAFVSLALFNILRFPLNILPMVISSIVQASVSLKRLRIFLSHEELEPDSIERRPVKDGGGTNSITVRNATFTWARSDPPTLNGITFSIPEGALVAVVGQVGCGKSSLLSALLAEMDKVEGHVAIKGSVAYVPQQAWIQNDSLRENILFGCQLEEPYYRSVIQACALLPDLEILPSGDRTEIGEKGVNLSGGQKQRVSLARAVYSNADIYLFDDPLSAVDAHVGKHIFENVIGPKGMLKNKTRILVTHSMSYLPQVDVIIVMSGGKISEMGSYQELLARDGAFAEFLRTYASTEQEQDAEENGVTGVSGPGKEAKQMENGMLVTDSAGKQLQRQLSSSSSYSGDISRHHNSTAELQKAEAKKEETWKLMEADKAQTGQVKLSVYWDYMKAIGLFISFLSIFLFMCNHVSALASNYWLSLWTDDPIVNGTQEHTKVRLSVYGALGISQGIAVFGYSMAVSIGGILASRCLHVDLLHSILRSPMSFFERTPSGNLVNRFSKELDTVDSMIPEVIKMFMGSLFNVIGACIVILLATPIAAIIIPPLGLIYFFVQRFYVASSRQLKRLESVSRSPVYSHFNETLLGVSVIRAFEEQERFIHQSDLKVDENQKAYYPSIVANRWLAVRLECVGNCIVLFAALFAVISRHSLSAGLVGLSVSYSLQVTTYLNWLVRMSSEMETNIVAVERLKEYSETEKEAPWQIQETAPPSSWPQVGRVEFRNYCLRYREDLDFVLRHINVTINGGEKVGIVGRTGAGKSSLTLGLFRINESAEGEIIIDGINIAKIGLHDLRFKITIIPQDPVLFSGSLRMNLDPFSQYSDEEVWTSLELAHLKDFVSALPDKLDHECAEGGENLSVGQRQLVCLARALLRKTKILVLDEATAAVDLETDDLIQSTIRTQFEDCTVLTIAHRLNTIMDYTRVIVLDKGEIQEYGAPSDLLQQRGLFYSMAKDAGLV

[2] = biological target: T1, Multidrug resistance-associated protein 1; assay: (§1) Reversal of ABCC1 (unknown origin)-mediated multidrug resistance in MDCK2 cells co-expressing MRP1 (unknown origin) assessed as resistance factor by measuring [GI50(resistant cell line without or with compound)/ GI50(sensitive cell line)] at 0.5 uM incubated for 72 hrs by MTT assay (reference value: 7); type: cell-based
[3] = biological target: T1, Multidrug resistance-associated protein 1; assay: as §1, with “5” for “0.5”; type: cell-based
[4] = biological target: T1, Multidrug resistance-associated protein 1; assay: as §1, with “10” for “0.5”; type: cell-based
[5] = biological target: T2, ATP-dependent translocase ABCB1 (Homo sapiens, UniProt P08183); assay: Inhibition of ABCB1 in human A2780/ADR cells preincubated for 30 mins followed by calcein AM addition and measured at 60 secs time interval by fluorescence assay; type: cell-based
T2 sequence (P08183 whole entry): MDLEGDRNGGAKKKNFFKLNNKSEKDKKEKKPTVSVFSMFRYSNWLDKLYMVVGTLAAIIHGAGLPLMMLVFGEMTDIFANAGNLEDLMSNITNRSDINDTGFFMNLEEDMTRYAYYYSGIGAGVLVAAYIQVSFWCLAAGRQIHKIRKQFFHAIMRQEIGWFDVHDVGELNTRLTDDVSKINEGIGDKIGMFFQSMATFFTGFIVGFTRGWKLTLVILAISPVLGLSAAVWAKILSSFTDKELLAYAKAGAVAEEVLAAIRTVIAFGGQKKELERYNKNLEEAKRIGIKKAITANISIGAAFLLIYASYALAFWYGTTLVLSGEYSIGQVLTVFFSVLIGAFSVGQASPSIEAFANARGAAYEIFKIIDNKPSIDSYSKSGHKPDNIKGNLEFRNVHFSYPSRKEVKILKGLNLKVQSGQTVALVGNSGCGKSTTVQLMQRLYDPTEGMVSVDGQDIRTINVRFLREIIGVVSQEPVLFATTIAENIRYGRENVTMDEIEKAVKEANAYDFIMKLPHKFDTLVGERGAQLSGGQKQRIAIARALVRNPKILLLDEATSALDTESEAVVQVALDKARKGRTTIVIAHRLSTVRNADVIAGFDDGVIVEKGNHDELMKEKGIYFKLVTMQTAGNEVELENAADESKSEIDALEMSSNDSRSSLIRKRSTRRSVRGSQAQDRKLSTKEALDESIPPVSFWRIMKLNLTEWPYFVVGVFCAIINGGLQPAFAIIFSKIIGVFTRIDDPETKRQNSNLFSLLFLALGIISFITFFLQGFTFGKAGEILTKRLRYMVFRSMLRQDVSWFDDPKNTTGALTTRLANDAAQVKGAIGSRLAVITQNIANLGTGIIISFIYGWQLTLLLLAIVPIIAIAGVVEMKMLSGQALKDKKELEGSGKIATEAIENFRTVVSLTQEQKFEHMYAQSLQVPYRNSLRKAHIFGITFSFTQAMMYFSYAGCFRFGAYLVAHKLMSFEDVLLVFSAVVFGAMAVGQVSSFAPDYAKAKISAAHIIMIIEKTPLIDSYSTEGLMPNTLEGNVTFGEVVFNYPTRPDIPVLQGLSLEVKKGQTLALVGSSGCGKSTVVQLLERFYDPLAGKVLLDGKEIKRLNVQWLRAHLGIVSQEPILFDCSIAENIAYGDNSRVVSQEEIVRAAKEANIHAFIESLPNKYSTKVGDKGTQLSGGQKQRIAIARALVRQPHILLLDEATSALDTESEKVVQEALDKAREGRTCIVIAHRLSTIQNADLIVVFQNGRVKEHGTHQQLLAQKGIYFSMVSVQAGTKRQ

[6] = biological target: T2, ATP-dependent translocase ABCB1; assay: Reversal of ABCB1-mediated multidrug resistance in human A2780/ADR cells assessed as resistance factor by measuring [GI50(resistant cell line without or with compound)/ GI50(sensitive cell line)] at 5 uM incubated for 72 hrs by MTT assay (reference value: 49); type: cell-based
Method in brief: (§2)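 MDR reversal assay with daunorubicin at 10 nM–10 µM, alone or with test compound at 0.5, 1, 5 or 10 µM. Resistant cells were ABCB1-overexpressing A2780/ADR or MDCK II MDR1, with sensitive A2780 or MDCK II cells as comparators. Resistance factor = resistant GI50 / sensitive GI50. EC50 was derived from resistance factors versus modulator concentration. Values are from ≥3 experiments in duplicate ± SEM.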

[7] = biological target: T2, ATP-dependent translocase ABCB1; assay: as §1, with “ABCB1” for “ABCC1”, “MDR1” for “MRP1”, “1” for “0.5”, “17)” for “7)”; type: cell-based; method in brief: as §2
[8] = biological target: T2, ATP-dependent translocase ABCB1; assay: as §1, with “ABCB1” for “ABCC1”, “MDR1” for “MRP1”, “5” for “0.5”, “17)” for “7)”; type: cell-based; method in brief: as §2
[9] = biological target: T2, ATP-dependent translocase ABCB1; assay: as §1, with “ABCB1” for “ABCC1”, “MDR1” for “MRP1”, “10” for “0.5”, “17)” for “7)”; type: cell-based; method in brief: as §2
[10] = biological target: T3, Broad substrate specificity ATP-binding cassette transporter ABCG2 (Homo sapiens, UniProt Q9UNQ0); assay: as §1, with “ABCG2” for “ABCC1”, “BCRP” for “MRP1”, “5” for “0.5”, “27)” for “7)”; type: cell-based
T3 sequence (Q9UNQ0 whole entry): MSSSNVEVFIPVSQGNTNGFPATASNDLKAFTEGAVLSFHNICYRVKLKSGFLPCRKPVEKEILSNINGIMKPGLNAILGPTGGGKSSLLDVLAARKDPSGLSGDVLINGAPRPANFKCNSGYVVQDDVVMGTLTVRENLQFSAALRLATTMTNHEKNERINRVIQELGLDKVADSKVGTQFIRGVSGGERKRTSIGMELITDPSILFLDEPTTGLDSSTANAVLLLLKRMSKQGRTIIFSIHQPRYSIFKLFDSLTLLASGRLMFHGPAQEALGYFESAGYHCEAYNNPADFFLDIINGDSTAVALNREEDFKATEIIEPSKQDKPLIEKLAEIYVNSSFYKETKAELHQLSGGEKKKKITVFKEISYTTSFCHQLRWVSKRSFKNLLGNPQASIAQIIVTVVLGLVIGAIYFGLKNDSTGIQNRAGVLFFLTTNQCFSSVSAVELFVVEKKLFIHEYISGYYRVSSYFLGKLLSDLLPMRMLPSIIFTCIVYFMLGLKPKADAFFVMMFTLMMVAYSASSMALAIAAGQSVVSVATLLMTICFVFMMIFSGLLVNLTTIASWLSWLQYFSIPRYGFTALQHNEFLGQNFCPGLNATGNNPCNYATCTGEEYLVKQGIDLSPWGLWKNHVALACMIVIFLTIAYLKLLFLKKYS

[11] = Growth inhibition of human A2780 cells incubated for 72 hrs by MTT assay; type: cell-based
Method in brief: (§3)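 MTT-based cytotoxicity assay giving GI50 of the compound alone in each listed parental, selected or transfected cell line.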

[12] = Growth inhibition of human H69AR cells incubated for 72 hrs by MTT assay; method in brief: as §3
[13] = biological target: T3, Broad substrate specificity ATP-binding cassette transporter ABCG2; assay: Non-competitive inhibition of ABCG2 (unknown origin)-mediated pheophorbide A transport in MDCK2 cells co-expressing BCRP (unknown origin) at 0.178 to 1 uM by Lineweaver-Burk plot analysis; type: cell-based
Method in brief: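 Lineweaver-Burk kinetics of ABCG2-mediated pheophorbide A transport in transfected MDCK II BCRP cells. Pheophorbide A was used at 0.5, 0.6, 0.8, 1.0 and 1.5 µM. Inhibitor was used at 0.178, 0.316, 0.562 and 1.00 µM, with a zero-inhibitor control.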

[14] = biological target: T2, ATP-dependent translocase ABCB1; assay: Competitive inhibition of ABCB1-mediated calcein-AM transport in human A2780/ADR cells at 0.056 to 0.316 uM by Lineweaver-Burk plot analysis; type: cell-based
Method in brief: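 Kinetic study of calcein AM transport by Lineweaver-Burk analysis. ABCC1 was studied in H69AR cells with calcein AM at 0.25, 0.3, 0.45, 0.6 and 0.8 µM and inhibitor at 0.316, 0.562, 1.00 and 1.78 µM plus a zero control. ABCB1 was studied in A2780/ADR cells with calcein AM at 0.2–0.8 µM and inhibitor at 0.056, 0.100, 0.178 and 0.316 µM plus a zero control.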

ABCC1 (MRP1) = assay: Therapeutic index, ratio of GI50 for human H69AR cells to IC50 for ABCC1 in human H69AR cells; type: toxicity, cell-based; conditions: read-out: TI
Method in brief: (§4)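 Therapeutic ratio = GI50 from the MTT cytotoxicity assay / IC50 from the inhibition assay in the same cell line. The cell lines were H69AR (calcein AM, ABCC1), A2780/ADR (calcein AM, ABCB1) and MDCK II BCRP (pheophorbide A, ABCG2).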

ABCG2 (BCRP) = assay: Therapeutic index, ratio of GI50 for MDCK2 cells co-expressing BCRP (unknown origin) to IC50 for ABCG2 (unknown origin) expressed in MDCK2 cells co-expressing BCRP (unknown origin); type: toxicity, cell-based; conditions: dog, read-out: TI; method in brief: as §4
[15] = biological target: T3, Broad substrate specificity ATP-binding cassette transporter ABCG2; assay: Reversal of ABCG2-mediated multidrug resistance in human MCF-7/MX cells assessed as resistance factor by measuring [GI50(resistant cell line without or with compound)/ GI50(sensitive cell line)] incubated for 72 hrs by MTT assay (reference value: 789)

CC1CCc2c(sc3nc(-c4cccnc4)nc(N4CCN(C(C(N)=O)c5ccccc5)CC4)c23)C1 (configuration not stated) gave a RatioGI50 [1] of 3, a RatioGI50 [2] of 4.7 and a RatioGI50 [3] of 2.2. The RatioGI50 [4] was 1.4, the IC50 [5] was 1.73 µM and the RatioGI50 [6] was 6.3. The RatioGI50 [7] was 4.3, the RatioGI50 [8] was 0.9 and the RatioGI50 [9] was 0.5. The RatioGI50 [10] was 4.5, the GI50 at 72 h [11] was 24.6 µM and the GI50 at 72 h [12] was 56.9 µM. For the same molecule, the “inhibition (INH)” value [13] was “Active”, the “inhibition (INH)” value [14] was “Active” and the selectivity ratio (ABCC1 (MRP1)) was 11.3. It also gave a selectivity ratio (ABCG2 (BCRP)) of 6.9 and a RatioGI50 [15] of 53.
